# Many of the other results were omitted from the sample, so hits are more common in it than they were.
# D1 allo mod = allosterically modulates the human D1 dopamine receptor. HEK293 D1, CRE-luciferase, dopamine EC30 potentiation; actives deviate in either direction. AID 641. actives 5.9% (n = 58,000). B-score at 10 µM;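 active = luminescence count or its row- and column-corrected plate score outside the 99.7% band of the plate's sample wells, on either side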
# Target sequence (P21728 whole entry, looked up): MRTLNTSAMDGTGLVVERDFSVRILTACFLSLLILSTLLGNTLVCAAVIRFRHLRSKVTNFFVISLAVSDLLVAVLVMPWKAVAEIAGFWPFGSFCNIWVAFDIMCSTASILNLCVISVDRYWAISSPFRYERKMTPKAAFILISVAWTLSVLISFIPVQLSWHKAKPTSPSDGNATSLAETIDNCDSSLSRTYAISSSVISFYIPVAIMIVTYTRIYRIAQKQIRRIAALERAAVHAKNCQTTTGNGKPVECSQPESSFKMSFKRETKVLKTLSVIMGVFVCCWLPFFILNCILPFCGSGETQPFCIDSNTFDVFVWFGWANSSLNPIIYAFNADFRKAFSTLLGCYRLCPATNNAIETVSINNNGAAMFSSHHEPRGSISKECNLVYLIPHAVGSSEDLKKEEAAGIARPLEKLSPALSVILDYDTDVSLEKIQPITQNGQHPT
# WNV NS2B-NS3 inh = WNV NS2B-NS3 proteinase inhibition; P06935; WNV NS2B-NS3 protease, fluorogenic substrate Ex360/Em465; active compounds read low; z-score (no concentration beside the values); actives 0.18% (n = 65,000); AID 577; in the data active = z-score below about -3
# AP ELISA ortho = orthogonal test for alternative complement pathway inhibitors | inhibition, % at 5 µM | Human serum alternative complement pathway, LPS-coated ELISA, C3 deposition; tested in compound mixtures | AID 1235 | actives 0.08% (n = 62,000);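 active = inhibition above 30% in each of the two pooled mixtures holding the compound, so the lower value exceeds 30%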;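 also: 0% = serum in Mg-EGTA without compound and 100% = EDTA serum blank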
#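 Test system: human serum alternative complement pathway, C3 deposition on LPS-coated wells; also added: Plate-bound LPS; doses: 5 µM per compound in ten-compound mixtures; schedule: 1 h at 37 °C; detection: Anti-C3 ELISA, OD 450 nm; evaluation: percent inhibition of C3 deposition onto LPS; repeats: two pool placements per compound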
# hDAT+cocaine = changed human dopamine transporter uptake under cocaine IC80 | LLC-PK1 hDAT cells, [14C]-dopamine uptake with cocaine IC80; actives deviate in either direction | B-score at 10 µM | actives 1.3% (n = 110,000) | Q01959;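 active = Z score or B-score, a plate-position-corrected score, falls beyond the plate's 99.7% confidence bounds, in either direction; inactive = both scores lie inside the 99.7% bounds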;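 also: scored against the spread of the other compound wells on the same plate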
# D1 PAM confirm = D1 receptor (human) allosteric modulation, confirmed | shares compounds with D1 allo mod | HEK293 D1 CRE-luciferase, dopamine EC30 potentiation; active compounds read high | luminescence at 10 µM | actives 88% (n = 2,200);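 active = luminescence in either of two replicates above the same-plate mean plus 3 SD of the low-dose dopamine control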
# D1 ag no DA = D1 (human) signaling in absence of dopamine; shares compounds with D1 allo mod; HEK293 D1 CRE-luciferase, luminescence, no dopamine; active compounds read high; luminescence at 10 µM; actives 0.8% (n = 1,900); AID 646; in the data active = luminescence above about 3900
# Isoprot counter = isoproterenol response counter-screen activity for D1 modulators. shares compounds with D1 allo mod. HEK293 D1 CRE-luciferase, isoproterenol EC30 counter-screen; active compounds read high. luminescence at 10 µM. actives 63% (n = 2,200). AID 647;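 active = luminescence in either replicate above plate mean of wells with a partly effective reference agonist dose plus 3 SD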;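 also: isoproterenol raises cAMP through native beta-adrenoceptor Gs so signal bypasses D1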
# An asterisk follows results filed as active; nt = no result shown.
SMILES,D1 allo mod,WNV NS2B-NS3 inh,AP ELISA ortho,hDAT+cocaine,D1 PAM confirm,D1 ag no DA,Isoprot counter
Nc1ccc(S(N)(=O)=O)cc1,nt,nt,nt,-0.97,nt,nt,nt
CC(=O)N1CCc2cc(S(=O)(=O)NCCC(=O)NC3CCCc4ccccc43)ccc21 (stereo unspecified),0.6,-0.38,-7,1,nt,nt,nt
COc1ccc(C2=CC(c3c(C)nn(-c4ccccc4)c3Cl)n3nnnc3N2)cc1OC (stereo unspecified),2,-1.5,7,0.43,nt,nt,nt
COC(=O)CN(c1ccccn1)S(=O)(=O)c1ccccc1,5.2*,-1.6,20,-0.17,5664,1588,2412
CC1CCN(S(=O)(=O)c2cn(CC(=O)N3CCN(C)CC3)c(=O)c3ccccc23)CC1,-0.26,0.27,4,-1.6,nt,nt,nt
CCCC(=O)N1CCN(c2ccc(NC(=O)c3cc4ccccc4o3)cc2Cl)CC1,-2.7,1.2,13,1.8,nt,nt,nt
CCN(Cc1ccccc1)C(=O)CSc1nc(C)cc(C)c1C#N,-0.75,1.1,10,-0.03,nt,nt,nt
C=CCSc1nc2c(cc1C#N)CCC2,2.9,-0.88,3,0.74,nt,nt,nt
Cc1cnn(-c2nc(-c3cccs3)cc(C(F)(F)F)n2)c1,15*,-1.7,14,0.087,14404*,nt,3208*
COc1cccc(Nc2nc(-c3sc(NC(=O)c4ccco4)nc3C)cs2)c1,nt,nt,nt,0.73,nt,nt,nt
COc1ccc(C2CC(c3cc(OC)ccc3OC)n3nnnc3N2)cc1 (stereo unspecified),2.7*,-0.27,51,2.7,9576*,1560,2892
CCCc1nc(N)c(C#N)c(-c2ccco2)c1CC,6.7*,-0.41,31,0.015,9040*,1564,3488*
O=C(N/N=C/c1cccc(Oc2ccc([N+](=O)[O-])cc2[N+](=O)[O-])c1)c1cncc(Br)c1,nt,nt,nt,-0.011,nt,nt,nt
CCOC(=O)N1CCC(NC(=O)c2cccc3c2C(=O)N(Cc2cccnc2)C3)CC1,3.7*,0.3,16,0.56,8400*,1600,3064
CCOC(=O)c1cc(C(=O)OCC)cc(-n2c(C)cc(C(=O)CN3CCOCC3)c2C)c1,4.9*,2.6,-14,3,7880*,nt,2504
COc1ccc(-c2noc(CCC(N)=O)n2)cc1OC,3.6*,0.16,7,-0.89,13684*,1704,3000
Cc1cccc(N2C(N)=C(C#N)C(C#N)(C#N)C2c2ccccc2)c1 (stereo unspecified),0.75,1.1,4,-0.82,nt,nt,nt
COC(=O)C1=[N+]([O-])OC(C(=O)OC)C1c1c[nH]c2ccccc12 (stereo unspecified),4.2*,0.21,13,-0.09,5864,1700,2284
COc1ccc(NC(=O)Cn2c(=O)n(CC(=O)NCc3ccco3)c(=O)c3ccccc32)cc1,nt,nt,nt,0.87,nt,nt,nt
CCOC(=O)c1cnc(SCc2cccc(C)c2)nc1N,nt,nt,nt,0.044,nt,nt,nt
CCOC(=O)c1ccc(NC(=O)C2CCCO2)cc1 (stereo unspecified),23*,-0.68,18,0.11,6456,1748,2860
O=C(O)c1[nH]c2ccc(Cl)cc2c1CC(=O)N1CCN(c2ccccc2)CC1,3.1*,0.84,5,-0.19,5332,1412,2544
c1cc2c(cc1C1=Nn3c(nnc3C3CCCCC3)SC1)OCO2,28*,1.5,4,-0.24,25488*,1768,13072*
Cc1ccc2[nH]c(=O)c(CN(Cc3ccccc3Cl)C(=O)N3CCOCC3)cc2c1,-0.37,0.96,-7,0.73,nt,nt,nt
O=C(Cc1nc2ccccc2[nH]1)NCc1ccco1,0.69,0.02,9,-0.65,nt,nt,nt
SMILES,D1 allo mod,WNV NS2B-NS3 inh,AP ELISA ortho,hDAT+cocaine,D1 PAM confirm,D1 ag no DA,Isoprot counter
Cn1c(NC(=O)c2ccc(Cl)cc2Cl)cc(=O)n(C)c1=O,4.5*,1.2,-6,0.33,8676*,1848,3168*
COc1ccc([C@H]2/C=C\CN(C(=O)c3ccccc3)[C@@H](C)C(=O)N2Cc2ccc(F)cc2)cc1,nt,nt,nt,0.52,nt,nt,nt
CCc1nc2ccccc2n(CC)c1=O,4.2*,1.3,-9,-1.7,10236*,2112,3340*
Cc1cc(C)n(CC(=O)n2c3ccccc3c3ccccc32)n1,2,-0.26,-3,-0.73,nt,nt,nt
Cc1noc(NS(=O)(=O)c2ccc(N3Cc4ccccc4C3=O)cc2)c1C,6.6*,-0.29,16,0.37,15188*,1676,2956*
Cc1cc(C)c(S(=O)(=O)N2CCC(C(=O)NCc3ccco3)CC2)c(C)c1,nt,nt,nt,0.75,nt,nt,nt
COc1ccc(S(=O)(=O)N2CCSC2c2ccc(OC)c(OC)c2)cc1 (stereo unspecified),4.2*,-1.2,20,0.24,10220*,1664,2836
COc1cc2c(cc1OC)CN(CC(=O)Nc1ccc(C#N)cc1)CC2,nt,nt,nt,-0.48,nt,nt,nt
CCOc1ccccc1NC(=O)CN1CCC(NC(=O)c2ccccc2)CC1,nt,nt,nt,-1.4,nt,nt,nt
COc1ccc(-c2cc(C(F)(F)F)n3nc(C)cc3n2)cc1,12*,-0.25,13,-0.96,9368*,1632,3348*
CCOC(=O)c1cc2nc(-c3ccco3)cc(C(F)(F)F)n2n1,nt,nt,nt,0.061,nt,nt,nt
CCOC(=O)CN=C1CC(C)(C)CC2=C1Sc1ncnc(N(C)C)c1N2,5.4*,-0.58,3,-0.76,10372*,1464,4260*
Cc1cccc(Cn2c(C(C)(C)C)cc3cccnc32)c1,nt,nt,nt,0.38,nt,nt,nt
CCOc1cccc(-c2nnc3sc(C4CCCCC4)nn23)c1,nt,0.07,nt,1.9,nt,nt,nt
CCC(=O)Nc1nonc1-c1nc2ccccc2n1Cc1ccccc1,3.3*,-1.3,14,0.88,13704*,1604,3656*
COC(=O)c1c(NC(=O)Cc2cccs2)sc2c1CCC(C)C2 (stereo unspecified),4.9*,0.17,19,-1,8816*,1552,2860
NC(=O)c1cc(-c2ccccc2)nc(Oc2ccccc2)n1,8.9*,0.05,-9,1.4,10904*,nt,2736*
Cc1cc(N2CCCCC2)n2nc(C)c(-c3ccccc3)c2n1,0.33,0.6,24,-0.057,nt,nt,nt
CCOC(=O)c1nn(-c2ccccc2)c(C(=O)OCC)c1N,11*,1.8,9,0.18,15940*,1480,3820*
CN=C1c2ccccc2CN1c1cccc(C(=O)OC)c1,13*,0.4,3,-0.37,19796*,1756,3916*
CCOc1c(S(=O)(=O)N2CCCC2)ccc(Cl)c1Cl,12*,0.71,-16,0.41,11948*,1540,3712*
C/C(N)=C(/C#N)C(=O)CSc1nnc(Nc2c(C)cccc2C)s1,0.42,-0.25,7,0.77,nt,nt,nt
COc1ccc(Cc2nnc(NC(=O)Cc3cccs3)s2)cc1OC,17*,-1.1,nt,0.022,27116*,1544,4196*
Cc1ccc(O)c(C(=O)c2cnc3c(c2)CN(C)C(=O)N3)c1,nt,nt,nt,0.44,nt,nt,nt
CN(Cc1ccccc1)c1nc2c(c(=O)[nH]c(=O)n2C)n1CCCc1ccccc1,5.1*,0.17,-17,0.7,12224*,1632,4092*
COc1ccccc1Cn1nnc2c(=O)[nH]c(C3CCN(C(=O)c4ccc(C)cc4)CC3)nc21,2.6,0.73,5,nt,nt,nt,nt
